Reference: ChEMBL document CHEMBL4196020, “Original antileishmanial hits: Variations around amidoximes” (Eur J Med Chem, 2018)

Experiments:
Leishmania amazonensis [1] = assay: Antileishmanial activity against Leishmania amazonensis MHOM/BR/77/LTB0016 promastigotes after 72 hrs by resazurin dye based assay; assay type: functional, organism-based; settings: MHOM/BR/77/LTB0016, 72 h
Summary of the method: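 Promastigotes grown in Schneider's insect medium with 10% HIFCS, started at 1.0×10^6 cells/mL with or without a range of compound concentrations, 26 °C for 72 h. Viability read by resazurin. IC50 by logarithmic regression. Three independent experiments in triplicate, mean ± SD.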

[2] = Cytotoxicity against Balb/c mouse peritoneal macrophages assessed as reduction in cell viability after 72 hrs by resazurin assay; assay type: cell-based, Peritoneal macrophage
Summary of the method: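 Peritoneal cells collected by lavage in RPMI 1640 with 10% HIFCS, 2 mM L-glutamine, 1 mM pyruvate, streptomycin and penicillin. Adjusted to 1.0×10^6 cells/mL, plated in triplicate, 1 h at 37 °C in 5% CO2, non-adherent cells washed off. […] Three independent experiments, mean ± SD.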

[3] = Selectivity index, ratio of CC50 for cytotoxicity against Balb/c mouse peritoneal macrophages to IC50 for antileishmanial activity against Leishmania amazonensis MHOM/BR/77/LTB0016 promastigotes; assay type: toxicity; settings: read-out: Ratio CC50/IC50
Summary of the method: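 SI calculated as macrophage CC50 divided by promastigote IC50. Both values come from 72 h assays: macrophages in RPMI at 37 °C and promastigotes in Schneider's medium at 26 °C with resazurin read-out.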

Leishmania amazonensis [4] = assay: Antileishmanial activity against Leishmania amazonensis MHOM/BR/77/LTB0016 amastigotes infected in Balb/c mouse peritoneal macrophages after 72 hrs by hematological dye based light microscopic method; assay type: functional, organism-based; settings: MHOM/BR/77/LTB0016, 72 h
Summary of the method: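 Resident BALB/c peritoneal macrophages plated at 1×10^6/mL in RPMI, 1 h at 37 °C in 5% CO2, non-adherent cells washed off. Infected with stationary-phase promastigotes at 3:1 parasite/macrophage for 4 h, free parasites washed off, compounds added for 72 h. Slides stained with hematological dye, infected cells and amastigotes counted in at least 100 macrophages per sample. IC50 by nonlinear regression. Three independent experiments.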

[5] = Solubility of the compound in Schneider's insect medium supplemented with 10% HIFCS; assay type: physicochemical
[6] = Solubility of the compound in RPMI 1640 medium; assay type: physicochemical

SMILES | IC50 (Leishmania amazonensis [1]) [µM] | CC50 at 72 h [2] [µM] | selectivity ratio [3] | IC50 (Leishmania amazonensis [4]) [µM] | solubility [5] | solubility [6]
CC1(Cc2ccccc2)CC(S(=O)(=O)c2ccc(F)cc2)=C(c2ccc(/C(N)=N/O)cc2)O1 (stereo unspecified) | 5.4 | 102 | 18.9 | 7.9 | – | –
CCC1(CC)CC(S(=O)(=O)c2ccc(F)cc2)=C(c2ccc(/C(N)=N/O)cc2)O1 | 30.2 | 91.4 | 3 | – | – | –
CC1(Cc2cccc(/C(N)=N/O)c2)CC(S(=O)(=O)c2ccc(F)cc2)=C(c2ccc(/C(N)=N/O)cc2)O1 (stereo unspecified) | > 100 | 50.2 | – | – | Insoluble | –
CC1(Cc2ccc([N+](=O)[O-])cc2)CC(S(=O)(=O)c2ccc(F)cc2)=C(c2ccc(/C(N)=N/O)cc2)O1 (stereo unspecified) | 16.7 | 97.4 | 5.8 | – | – | –
Cc1ccccc1CC1(C)CC(S(=O)(=O)c2ccc(F)cc2)=C(c2ccc(/C(N)=N/O)cc2)O1 (stereo unspecified) | 2.1 | 77.6 | 37 | 7.2 | – | –
Cc1cccc(CC2(C)CC(S(=O)(=O)c3ccc(F)cc3)=C(c3ccc(/C(N)=N/O)cc3)O2)c1 (stereo unspecified) | 5.6 | 112 | 19.9 | 6.7 | – | –
CC1(Cc2ccccc2Br)CC(S(=O)(=O)c2ccc(F)cc2)=C(c2ccc(/C(N)=N/O)cc2)O1 (stereo unspecified) | 9.1 | 109 | 12 | 9.3 | – | –
CC1(Cc2ccccc2C(F)(F)F)CC(S(=O)(=O)c2ccc(F)cc2)=C(c2ccc(/C(N)=N/O)cc2)O1 (stereo unspecified) | 4.8 | 105 | 21.9 | 10.2 | – | –
N/C(=N\O)c1ccc(C2=C(S(=O)(=O)c3ccc(F)cc3)CC3(CCCCC3)O2)cc1 | 49.5 | 92.9 | 1.9 | – | – | –
CC1(Cc2cccc([N+](=O)[O-])c2)CC(S(=O)(=O)c2ccc(F)cc2)=C(c2ccc(/C(N)=N/O)cc2)O1 (stereo unspecified) | 11.6 | 86.6 | 7.5 | – | – | –
CC1(Cc2cccc(CO)c2)CC(S(=O)(=O)c2ccc(F)cc2)=C(c2ccc(/C(N)=N/O)cc2)O1 (stereo unspecified) | > 100 | > 100 | – | – | Insoluble | Insoluble
CC1(Cc2ccc(CO)cc2)CC(S(=O)(=O)c2ccc(F)cc2)=C(c2ccc(/C(N)=N/O)cc2)O1 (stereo unspecified) | > 100 | > 100 | – | – | Insoluble | Insoluble
CC1(Cc2ccc(C(F)(F)F)cc2)CC(S(=O)(=O)c2ccc(F)cc2)=C(c2ccc(/C(N)=N/O)cc2)O1 (stereo unspecified) | 8.2 | 103 | 12.6 | > 20 | – | –
CC1(Cc2cc(C(F)(F)F)cc(C(F)(F)F)c2)CC(S(=O)(=O)c2ccc(F)cc2)=C(c2ccc(/C(N)=N/O)cc2)O1 (stereo unspecified) | 5.4 | 43.1 | 8 | – | – | –
COc1ccc(CC2(C)CC(S(=O)(=O)c3ccc(F)cc3)=C(c3ccc(/C(N)=N/O)cc3)O2)cc1 (stereo unspecified) | 24 | > 100 | > 4.2 | – | – | Insoluble
CC1(Cc2ccc(-c3ccccc3)c(F)c2)CC(S(=O)(=O)c2ccc(F)cc2)=C(c2ccc(/C(N)=N/O)cc2)O1 (stereo unspecified) | 12.2 | 24.5 | 2 | – | – | –
CC1(Cc2ccc(-c3ccccc3)cc2)CC(S(=O)(=O)c2ccc(F)cc2)=C(c2ccc(/C(N)=N/O)cc2)O1 (stereo unspecified) | 14.8 | 33.9 | 2.3 | – | – | –
CC1(Cc2ccc(/C(N)=N/O)cc2)CC(S(=O)(=O)c2ccc(F)cc2)=C(c2ccc(/C(N)=N/O)cc2)O1 (stereo unspecified) | > 100 | 42.2 | – | – | Insoluble | –
CC1(Cc2cccc(C(F)(F)F)c2)CC(S(=O)(=O)c2ccc(F)cc2)=C(c2ccc(/C(N)=N/O)cc2)O1 (stereo unspecified) | 6.7 | 49.8 | 7.4 | – | – | –
Cc1ccc(CC2(C)CC(S(=O)(=O)c3ccc(F)cc3)=C(c3ccc(/C(N)=N/O)cc3)O2)cc1 (stereo unspecified) | 23.2 | 54.4 | 2.3 | – | – | –
CC1(Cc2ccccc2)CC(S(=O)(=O)c2ccc(F)cc2)=C(c2cccc(/C(N)=N/O)c2)O1 (stereo unspecified) | 74.7 | > 200 | > 2.7 | – | – | Insoluble
COc1cc(CC2(C)CC(S(=O)(=O)c3ccc(F)cc3)=C(c3ccc(/C(N)=N/O)cc3)O2)cc(OC)c1OC (stereo unspecified) | 45.6 | 92.3 | 2 | – | – | –
CC1(C/C=C/c2ccc(C(F)(F)F)cc2)CC(S(=O)(=O)c2ccc(F)cc2)=C(c2ccc(/C(N)=N/O)cc2)O1 (stereo unspecified) | 17.2 | 43.9 | 2.6 | – | – | –
N=C(N)c1ccc(OCCCCCOc2ccc(C(=N)N)cc2)cc1 [PENTAMIDINE] | 5.7 | – | 1.5 | – | – | –
